Measured values from ChEMBL document CHEMBL4364260, “Discovery of Ziresovir as a Potent, Selective, and Orally Bioavailable Respiratory Syncytial Virus Fusion Protein Inhibitor” (J Med Chem, 2019).
Active and inactive are the calls of the source. The calls are words filed in the database; no cut-off is given here.

Assays:
[1] = tested on: Fusion glycoprotein F0 (Human respiratory syncytial virus A (strain A2)), P03420 [D489A]; assay: Inhibition of Human respiratory syncytial virus Fusion protein D489A mutant expressed in Hep2 cells as reduction in virus induced cytopathic effect by CCK-8 assay; assay type: cell-based
How it was run: (§1)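 HEp-2 cells were seeded at 6000/well and infected with plaque-purified RSV carrying the F-protein mutation (D486N or D489A) at MOI 0.04, with serially diluted compound. Viability was read by CCK-8 absorbance at 450 nm/650 nm, and EC50/EC90 were derived from protection against virus-induced cytopathic effect.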

[2] = AUC (0 to 24 hrs) in CD-1 mouse plasma at 10 mg/kg/day, po administered via gavage and measured up to 24 hrs by LC/MS/MS analysis; assay type: ADME, organism-based; set-up: dose 10 mg/kg/day, time < 24 hr, route oral
[3] = Oral bioavailability in Wistar-Han rat at 10 mg/kg administered as single dose via gavage and measured up to 24 hrs by LC/MS/MS analysis; assay type: ADME, organism-based; settings: in vivo
How it was run: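 Male Wistar-Han rats, single dose, 2 mg/kg iv and 10 mg/kg po, run by standard procedures.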

[4] = tested on: Human orthopneumovirus; assay: Antiviral activity against Human respiratory syncytial virus B18537 infected in human Hep2 cells assessed as reduction in virus induced cytopathic effect in presence of 10% FBS after 5 days by CCK-8 assay; assay type: functional, organism-based; settings: subgroup B / strain 18537, HEp-2, 120 h
How it was run: (§2)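 HEp-2 cells seeded at 6000/well and infected the next day at MOI 0.02, a dose that gives about 90% CPE by day 5. Serial compound dilutions were present throughout, in standard medium with 10% FBS. Viability was read by CCK-8 at day 5, and EC50 is the concentration that cuts CPE by 50%.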

[5] = biological target: Fusion glycoprotein F0 (human respiratory syncytial virus) (UniProt Q89535); assay: Inhibition of Human respiratory syncytial virus Fusion protein assessed as reduction in protein-induced syncytia formation at 0.1 uM after 3 days by microscopic method relative to control
How it was run: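 Serially diluted compound was added to cells expressing RSV-F. Cell-cell fusion (syncytia) was scored by microscopy three days after compound addition.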

[6] = Clearance in cynomolgus monkey at 2 mg/kg, iv or 10 mg/kg, po; assay type: ADME, organism-based, Macaca fascicularis; settings: in vivo
How it was run: (§3)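 Cynomolgus monkeys got single doses of 2 mg/kg iv and 10 mg/kg po as a solution in 12.5% captisol in water. Plasma CL, Vss, iv T1/2, AUC and oral F were derived.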

[7] = Half-life in CD-1 mouse plasma at 10 mg/kg/day, po administered via gavage and measured up to 24 hrs by LC/MS/MS analysis; assay type: ADME, organism-based
[8] = Oral bioavailability in cynomolgus monkey at 10 mg/kg; assay type: ADME, organism-based, Macaca fascicularis; settings: in vivo; how it was run: as §3
[9] = Cmax in CD-1 mouse plasma at 10 mg/kg/day, po administered via gavage and measured up to 24 hrs by LC/MS/MS analysis; assay type: ADME, organism-based; set-up: dose 10 mg/kg/day, route oral
[10] = tested on: Enterovirus; assay: Antiviral activity against Rhinovirus infected in human Hep2 cells assessed as reduction in virus induced cytopathic effect after 5 days by CCK-8 assay; assay type: functional, organism-based
[11] = Antiviral activity against Human respiratory syncytial virus B 821 clinical isolates infected in human Hep2 cells assessed as reduction in virus induced cytopathic effect in presence of 10% FBS after 5 days by CCK-8 assay; assay type: functional, cell-based; settings: human respiratory syncytial virus, 821, HEp-2, 120 h; how it was run: as §2
[12] = tested on: Human orthopneumovirus; assay: Antiviral activity against Human respiratory syncytial virus A2 infected in human Hep2 cells assessed as reduction in virus induced cytopathic effect after 5 days by CCK-8 assay; assay type: functional, organism-based; settings: A2, HEp-2, 120 h
How it was run: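 CPE protection assay in HEp-2 cells, 6000 per well, infected next day with RSV at MOI 0.02 to give about 90% cytopathic effect after 5 days. Serial compound dilutions were present during incubation. Cell viability was measured by CCK-8 at day 5 to give EC50.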

[13] = Half-life in CD-1 mouse at 5 mg/kg, iv; assay type: ADME, organism-based; settings: in vivo
How it was run: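 Single-dose PK in CD-1 mice: 5 mg/kg iv, 50 mg/kg po. Dosed as a solution in 5% DMSO, 40% PEG400, 55% of 0.9% NaCl. Plasma CL, Vss, iv T1/2, AUC and F were derived.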

[14] = tested on: Human parainfluenza virus 2; assay: Antiviral activity against Human parainfluenza virus 2 infected in human Hep2 cells assessed as reduction in virus induced cytopathic effect after 5 days by CCK-8 assay; assay type: functional, organism-based; settings: Human orthorubulavirus 2
[15] = Half-life in Sprague-Dawley rat at 2 mg/kg, iv; assay type: ADME, organism-based; settings: in vivo
How it was run: (§4)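 Rat single-dose PK: 2 mg/kg iv and 10 mg/kg po. Compound was given as a solution in 5% DMSO/40% PEG400/55% of 0.9% saline. Plasma CL, Vss, iv half-life, AUC and oral bioavailability were reported.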

[16] = AUC (0 to 24 hrs) in Beagle dog at 10 mg/kg, po; assay type: ADME, organism-based, Canis lupus familiaris; set-up: dose 10 mg/kg, time < 24 hr, route oral; settings: in vivo
How it was run: (§5)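 Single-dose PK. Dog received 1 mg/kg iv or 10 mg/kg po, and cynomolgus monkey received 2 mg/kg iv or 10 mg/kg po. Both were given as a solution in 12.5% captisol in water. Plasma AUC was taken from the oral arm, with CL, Vss, iv T1/2 and F also derived.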

[17] = Cytotoxicity against human Hep2 cells assessed as reduction in cell viability after 5 days by CCK-8 assay; assay type: cell-based; settings: HEp-2 cells
How it was run: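 Uninfected HEp-2 cells (6000/well) were incubated 5 days with serially diluted compound. Viability was read by CCK-8, and CC50 is the concentration toxic to 50% of cells.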

[18] = Antiviral activity against Human respiratory syncytial virus A strain Long infected in human Hep2 cells assessed as reduction in virus induced cytopathic effect in presence of 10% FBS after 5 days by CCK-8 assay; assay type: functional, cell-based; settings: HEp-2, 120 h; how it was run: as §2
[19] = Volume of distribution at steady state in Beagle dog at 1 mg/kg, iv or 10 mg/kg, po; assay type: ADME, organism-based, Canis lupus familiaris; settings: in vivo, read-out: Vdss
How it was run: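 Beagle dog single-dose PK at 1 mg/kg iv and 10 mg/kg po, dosed as a solution in 12.5% captisol in water. Plasma clearance, Vss, iv T1/2, AUC and F were reported.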

[20] = Volume of distribution at steady state in Sprague-Dawley rat at 2 mg/kg, iv or 10 mg/kg, po; assay type: ADME, organism-based; settings: in vivo, read-out: Vdss; how it was run: as §4
[21] = AUC (0 to 24 hrs) in CD-1 mouse at 50 mg/kg, po; assay type: ADME, organism-based; set-up: dose 50 mg/kg, time < 24 hr, route oral; settings: in vivo
How it was run: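 Single-dose PK in mouse at 5 mg/kg iv or 50 mg/kg po, as a solution in 5% DMSO, 40% PEG400 and 55% 0.9% sodium chloride. Plasma AUC was taken from the oral arm, with CL, Vss, iv T1/2 and F also derived.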

[22] = tested on: Fusion glycoprotein F0 (Human respiratory syncytial virus A (strain A2)), P03420 [D486N]; assay: Inhibition of Human respiratory syncytial virus Fusion protein D486N mutant expressed in Hep2 cells as reduction in virus induced cytopathic effect by CCK-8 assay; assay type: cell-based; how it was run: as §1
[23] = AUC (0 to 24 hrs) in cynomolgus monkey at 10 mg/kg, po; assay type: ADME, organism-based, Macaca fascicularis; set-up: dose 10 mg/kg, time < 24 hr, route oral; settings: in vivo; how it was run: as §5

Q: Which results are given for `Cc1ccc2nc(N3CCS(=O)(=O)c4ccccc4C3)nc(NCC3(N)COC3)c2c1` [ZIRESOVIR]?
A: EC90 [1]: 10000 nM; AUC at 24 h [2]: 8380 ng·h/mL; bioavailability [3]: 32%; EC50 [4]: 2 nM; EC90 [4]: 3 nM; inhibition [5]: 100%; clearance [6]: 26 mL/min/kg; half-life [7]: 1.02 h; bioavailability [8]: 22%; Cmax [9]: 5090 ng/mL; Activity [10]: inactive; EC50 [11]: 3 nM; EC90 [11]: 8 nM; EC50 [12]: 2 nM; EC90 [12]: 3 nM; half-life [13]: 0.4 h; Activity [14]: inactive; half-life [15]: 1.2 h; AUC(0-t) at 24 h [16]: 1170 ng·h/mL; CC50 at 120 h [17]: > 100000 nM; EC50 [18]: 3 nM; EC90 [18]: 5 nM; Vd [19]: 6.7 L/kg; Vd [20]: 3.9 L/kg; AUC(0-t) at 24 h [21]: 1970 ng·h/mL; EC90 [22]: > 10000 nM; AUC(0-t) at 24 h [23]: 1440 ng·h/mL
